Each block holds one molecule with its values, some of them ahead of it.
What was measured:
annexin A1 [1] = target: T1, annexin A1 (Mus musculus, UniProt P10107); assay: SPR, carbohydrates flowed over annexin A1 immobilized on NTA chips; assay type: binding; conditions: annexin A1 1 µM immobilized
T1 sequence (P10107 1-346): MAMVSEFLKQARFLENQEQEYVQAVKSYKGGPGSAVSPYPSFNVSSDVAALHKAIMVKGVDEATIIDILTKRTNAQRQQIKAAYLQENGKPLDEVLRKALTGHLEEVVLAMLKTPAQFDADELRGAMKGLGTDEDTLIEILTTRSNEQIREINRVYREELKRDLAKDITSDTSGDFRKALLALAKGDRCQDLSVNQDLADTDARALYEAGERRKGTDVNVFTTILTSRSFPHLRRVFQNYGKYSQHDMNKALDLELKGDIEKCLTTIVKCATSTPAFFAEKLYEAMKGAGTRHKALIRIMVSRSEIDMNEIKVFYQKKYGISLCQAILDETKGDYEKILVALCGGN
Procedure, shortened: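 The NTA chip was primed with 500 μM NiCl2 in HBS-EP running buffer (10 mM HEPES pH 7.4, 150 mM NaCl, 50 μM EDTA, 0.05% Tween-20), then His-tagged mouse annexin A1 (1 μM) was captured. Test glycans, either free glycosaminoglycans or polyacrylamide-coupled glycans at 5 or 50 μg/mL, or buffer alone, were injected for 3 min in HBS-N with 1 mM CaCl2 and 1 mM MgCl2. After dissociation, the chip was regenerated with 35 mM EDTA.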

annexin A1 [2] = target: T1, annexin A1; assay: Glycan array; assay type: binding; conditions: annexin A1-His 0.2 mg/ml, 2 mM CaCl2, 2 mM MgCl2, fluorescence (RFU)
Procedure, shortened: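 Recombinant full-length mouse annexin A1 with a C-terminal His6 tag was expressed in E. coli BL21(DE3) with 1 mM IPTG induction, purified on Ni-NTA and dialysed into 20 mM Tris pH 7.9 with 250 mM NaCl. The array was probed with 0.2 mg/mL protein in TBS-CM (pH 7.4) containing 1% BSA and 0.05% Tween-20, for 60 min at room temperature in a humid chamber. Read-out was mean RFU of 6 replicates after dropping the highest and lowest values.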

Binding to annexin A1 immobilized on NTA SPR chip (annexin A1 [1]; carbohydrate flowed over): did not interact
Molecule: LacNAc

Glycosaminoglycan binding to annexin A1 immobilized on NTA SPR chip (annexin A1 [1]; glycosaminoglycans 5 or 50 µg/mL): bound less well
Molecule: CO[C@H]1O[C@H](COS(=O)(=O)O)[C@@H](O[C@@H]2O[C@@H](C(=O)O)[C@@H](O[C@H]3O[C@H](COS(=O)(=O)O)[C@@H](O[C@@H]4O[C@H](C(=O)O)[C@@H](O[C@H]5O[C@H](COS(=O)(=O)O)[C@@H](O)[C@H](O)[C@H]5NS(=O)(=O)O)[C@H](O)[C@H]4O)[C@H](OS(=O)(=O)O)[C@H]3NS(=O)(=O)O)[C@H](O)[C@H]2OS(=O)(=O)O)[C@H](O)[C@H]1NS(=O)(=O)O [arixtra, fondaparinux sodium]

Annexin A1 binding on glycan array (annexin A1 [2]): strongest binder
Annexin A1 binding on glycan array (annexin A1 [2]; listed as [3OSO3^− ][6OSO3^−]Galβ1-4[6OSO3^−]GlcNAcβ): best binder
Molecule: [3OSO3^−][6OSO3^−]Galβ1-4[6OSO3^−]GlcNAcβ-Sp0 [compound 26]

Annexin A1 binding on glycan array (annexin A1 [2]): among the best recognized glycans
Molecule: O=C[C@H](O)[C@@H](O)[C@H](O)[C@H](O)C(=O)O [glucuronic acid]

Reference: article PMC3068229 (Biochemistry, 2011)
